Data published in ChEMBL document CHEMBL3526151, “Reversible disulfide formation of the glutamate carboxypeptidase II inhibitor E2072 results in prolonged systemic exposures in vivo” (Drug Metab Dispos, 2012).

Columns and labels:
[1] = Phase 1 metabolic stability in mouse liver microsomes assessed as compound remaining at 10 uM measured for 1 hr by LC-MS/MS analysis; format: ADME; conditions: read-out: Stability
Outline: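 Liver microsomes (0.5 mg/ml) were incubated with 10 µM compound (final) in 100 mM potassium phosphate, pH 7.4. An NADPH-regenerating system was present: 1.3 mM NADPH, 3.3 mM glucose 6-phosphate, 3.3 mM MgCl2, 0.4 U/ml G6PDH and 50 µM sodium citrate. Runs were in duplicate, with samples taken up to 1 h and quenched with acetonitrile containing internal standard. Loss of compound was followed by LC-MS/MS.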

Cynomolgus monkey [2] = experiment: AUC(0 to infinity) in cynomolgus monkey at 5 mg/kg, po by LC-MS/MS analysis; format: ADME, organism-based, Macaca fascicularis, Plasma; set-up: dose 5 mg/kg, route oral, time infinity; conditions: in vivo
Outline: (§1)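 Cynomolgus monkeys (n = 3) dosed orally at a nominal 5 mg/kg in TCEP-treated 50 mM HEPES solution. Blood taken via iliac or femoral arterial cannula up to 9 days into heparin/NEM tubes. Plasma analyzed by LC-MS/MS. Cl/F and Vd/F derived noncompartmentally.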

Rattus norvegicus [3] = experiment: Toxicity in Sprague-Dawley rat chronic constriction injury model assessed as paw withdrawal latencies on non-ligated side at 10 mg/kg/day, po; format: organism-based; set-up: route oral; conditions: in vivo
[4] = Volume of distribution in Sprague-Dawley rat at 1 mg/kg, iv administered as bolus injection measured under fasted conditions by LC-MS/MS analysis; format: ADME, organism-based; set-up: dose 1 mg/kg, route intravenous; conditions: in vivo
Outline: (§2)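 Jugular-cannulated male Sprague-Dawley rats, 280–330 g, fasted overnight to 4 h post-dose. Single dose in 50 mM HEPES-buffered saline pH 7.4, by oral gavage or as tail-vein i.v. bolus. Blood into heparin/NEM tubes at 0–24 h. Plasma measured by LC-MS/MS; noncompartmental analysis; Tmax observed; Vd = dose/(AUCinf·λz).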

Cynomolgus monkey [5] = experiment: Apparent oral clearance in cynomolgus monkey at 5 mg/kg, po by LC-MS/MS analysis; format: ADME, organism-based, Macaca fascicularis; set-up: dose 5 mg/kg, route oral; conditions: in vivo; outline: as §1
[6] = Apparent volume of distribution in cynomolgus monkey at 5 mg/kg, po by LC-MS/MS analysis; format: ADME, organism-based, Macaca fascicularis; set-up: dose 5 mg/kg, route oral; conditions: in vivo; outline: as §1
Rattus norvegicus [7] = experiment: Analgesic activity in Sprague-Dawley rat chronic constriction injury model assessed as change in paw withdrawal latency at 10 mg/kg/day, po (reference value: -3.11 +/-0.34 s); format: functional
[8] = Volume of distribution in Sprague-Dawley rat at 30 mg/kg, iv administered as bolus injection measured under fasted conditions by LC-MS/MS analysis; format: ADME, organism-based; set-up: dose 30 mg/kg, route intravenous; conditions: in vivo; outline: as §2
[9] = Elimination half life in cynomolgus monkey at 5 mg/kg, po by LC-MS/MS analysis; format: ADME, organism-based, Macaca fascicularis; set-up: dose 5 mg/kg, route oral; conditions: in vivo, read-out: beta t1/2 (converted)
Outline: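 Cynomolgus monkeys (n = 3) received a nominal 5 mg/kg dose in 50 mM HEPES, TCEP-treated to prevent disulfide formation. Dosing was either an IV bolus via cephalic or saphenous vein or oral. Arterial cannula blood was collected into NEM-containing heparinized tubes for up to 9 days and analyzed by LC-MS/MS. Noncompartmental analysis gave t1/2 = 0.693/λz and F% = dose-normalized mean AUCinf p.o./i.v. ×100.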

[10] = AUC(0 to last) in Sprague-Dawley rat at 1 mg/kg, iv administered as bolus injection measured under fasted conditions by LC-MS/MS analysis; format: ADME, organism-based; set-up: time 0 - last, dose 1 mg/kg, route intravenous; conditions: plasma
Outline: (§3)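 Male Sprague-Dawley rats (280–330 g), jugular vein cannulated, fasted overnight until 4 h post-dose. Single tail-vein bolus of 0.1, 1, 10 or 30 mg/kg in 50 mM HEPES buffered saline, pH 7.4. Blood drawn 0–24 h into heparin tubes containing NEM. Plasma quantified by LC-MS/MS after NEM derivatization. Noncompartmental analysis: AUClast by linear trapezoidal rule, Cl = dose/AUC0-∞. Mean ± S.D., n = 4–9.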

[11] = Tmax in cynomolgus monkey at 5 mg/kg, iv administered as bolus injection by LC-MS/MS analysis; format: ADME, organism-based, Macaca fascicularis; set-up: dose 5 mg/kg, route intravenous; conditions: in vivo
Outline: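 Cynomolgus monkeys (n=3) dosed at 5 mg/kg nominal, TCEP-treated 50 mM HEPES solution, either as i.v. bolus (cephalic or saphenous vein) or orally. Arterial cannula blood into heparin/NEM tubes for up to 9 days. Plasma parent and homodisulfide measured by LC-MS/MS; Tmax observed.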

[12] = Protein binding in cynomolgus monkey serum at 10 uM after 1 hr by LC-MS/MS analysis; format: ADME, Macaca fascicularis; conditions: read-out: PB (converted)
Outline: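 Serum from the named species spiked to 10 μM and held 1 h at 37°C, then ultrafiltered through a 5000 Da cutoff device (45 min, 37°C, 1800g). Filtrate and unfiltered serum extracted and measured by LC-MS/MS; % bound = 100 − (Cu/Cs × 100).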

[13] = Cmax in Sprague-Dawley rat at 10 mg/kg, iv by LC-MS/MS analysis; format: ADME, organism-based; set-up: dose 10 mg/kg, route intravenous; conditions: in vivo
Outline: (§4)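 Male Sprague-Dawley rats dosed intravenously at 10 mg/kg (n = 6). Blood sampling extended to 7 days into heparin tubes containing NEM. Plasma assayed for parent and homodisulfide by LC-MS/MS, calibration range 1–5000 ng/ml. Noncompartmental analysis, t1/2 = 0.693/λz. Mean ± S.D.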

[14] = AUC(0 to last) in Sprague-Dawley rat at 10 mg/kg, iv by LC-MS/MS analysis; format: ADME, organism-based; set-up: time 0 - last, dose 10 mg/kg, route intravenous; conditions: plasma; outline: as §4
[15] = Tmax in Sprague-Dawley rat at 10 mg/kg, iv by LC-MS/MS analysis; format: ADME, organism-based; set-up: dose 10 mg/kg, route intravenous; conditions: in vivo
[16] = Phase 1 metabolic stability in monkey liver microsomes assessed as compound remaining at 10 uM measured for 1 hr by LC-MS/MS analysis in absence of cofactors; format: ADME, Macaca mulatta; conditions: rhesus monkey, read-out: Stability
Outline: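 Cofactor-free controls were run for each microsomal incubation: 0.5 mg/ml liver microsomes with 10 µM compound, omitting cofactors, so that cofactor-independent degradation could be measured. Samples were taken up to 1 h, quenched with acetonitrile containing internal standard, and the percent remaining was determined by LC-MS/MS.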

[17] = Tmax in Sprague-Dawley rat at 0.1 mg/kg, po administered via gavage measured under fasted conditions by LC-MS/MS analysis; format: ADME, organism-based; set-up: dose 0.1 mg/kg, route oral; conditions: in vivo; outline: as §2
[18] = AUC(0 to last) in Sprague-Dawley rat at 0.1 mg/kg, iv administered as bolus injection measured under fasted conditions by LC-MS/MS analysis; format: ADME, organism-based; set-up: time 0 - last, dose 0.1 mg/kg, route intravenous; conditions: plasma; outline: as §3
[19] = Clearance in Sprague-Dawley rat at 1 mg/kg, iv administered as bolus injection measured under fasted conditions by LC-MS/MS analysis; format: ADME, organism-based; set-up: dose 1 mg/kg, route intravenous; conditions: in vivo; outline: as §3
[20] = Tmax in Sprague-Dawley rat at 10 mg/kg, po administered via gavage measured under fed conditions by LC-MS/MS analysis; format: ADME, organism-based; set-up: dose 10 mg/kg, route oral; conditions: in vivo
Outline: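 Nonfasted male Sprague-Dawley rats gavaged once at 10 mg/kg in 50 mM HEPES-buffered saline pH 7.4. Blood into heparin/NEM tubes at 0, 0.25, 0.5, 1, 2, 4, 6, 8 and 24 h. Plasma analysed by LC-MS/MS; Tmax taken as the observed value.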

[21] = Apparent volume of distribution in Sprague-Dawley rat at 30 mg/kg, po administered via gavage measured under fasted conditions by LC-MS/MS analysis; format: ADME, organism-based; set-up: dose 30 mg/kg, route oral; conditions: in vivo
Outline: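 Fasted male Sprague-Dawley rats (280–330 g) received 0.1, 1, 10 or 30 mg/kg by oral gavage in 50 mM HEPES buffered saline, pH 7.4. Blood drawn at 0.25–24 h into heparin/NEM tubes; plasma analyzed by LC-MS/MS. Cmax taken as observed. AUC by linear trapezoidal rule with extrapolation by λz. Cl/F and Vd/F reported. Mean ± S.D., n = 4–9.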

- remaining at 1 h, 10 µM [1]: > 90%
- AUC (Cynomolgus monkey [2]): 24935.6 ng·h/mL
- Vd [4]: 0.21 L/kg
- CL/F (Cynomolgus monkey [5]): 0.95 mL/min/kg
- Vd/F [6]: 0.79 L/kg
- Vd [8]: 1.08 L/kg
- half-life [9]: 574 min
- AUC(0-t) [10]: 12700 ng·h/mL
- Tmax [11]: 4.8 min
- fraction unbound at 1 h, 10 µM [12]: 0.101
- Cmax [13]: 57.2 µg/mL
- AUC(0-t) [14]: 86700 ng·h/mL
- Tmax [15]: 6.6 min
- remaining at 1 h, 10 µM [16]: > 90%
- Tmax [17]: 49.8 min
- AUC(0-t) [18]: 1800 ng·h/mL
- clearance [19]: 0.833 mL/min/kg
- Tmax [20]: 17.4 min
- Vd/F [21]: 2.39 L/kg
SMILES: O=C(O)c1cccc(-c2cccc(CCS)c2C(=O)O)c1
- Activity (Rattus norvegicus [3]): Non-toxic
- Time (Rattus norvegicus [7]): -0.55 s
